In ChEMBL document CHEMBL1177861, “Structural determinants of resveratrol for cell proliferation inhibition potency: experimental and docking studies of new analogs” (Eur J Med Chem, 2010):
Calls of active or inactive are those of the source. The rule behind the calls is not given here.

Legend:
SW480 [1] = assay: Antiproliferative activity against human SW480 cells assessed as cell viability using propidium iodide staining after 48 hrs; format: functional, cell-based; details: for IC50: SW480, 48 h
Outline: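 SW480 cells grown in RPMI with 10% FBS and 1% antibiotics; 30,000 cells/well seeded, treated after 24 h with compound in 0.1% DMSO (1 nM to 100 µM; 0.1% DMSO control). At 48 h adherent (trypsinized) plus detached cells stained with 1 µg/mL propidium iodide, counted by flow cytometry. IC50 from parametric regression of % viable cells vs control; triplicate wells, three experiments.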

SW480 [2] = assay: Cell cycle arrest in human SW480 cells assessed as >4n cells at 30 uM after 48 hrs by flow cytometry; format: functional
Outline: (§1)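 SW480 cells treated 48 h at 30 µM in 0.1% DMSO medium. DNA content measured by propidium iodide flow cytometry. Cells gated as 2n G0/G1, S (2<n<4), 4n G2/M and >4n (polyploid). Data are means ± SD of a representative experiment among three independent.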

SW480 [3] = assay: Cell cycle arrest in human SW480 cells assessed as accumulation at S phase at 30 uM after 48 hrs by flow cytometry; format: functional; outline: as §1
SW480 [4] = assay: Cell cycle arrest in human SW480 cells assessed as accumulation at G0/G1 phase at 30 uM after 48 hrs by flow cytometry; format: functional; outline: as §1
SW480 [5] = assay: Cell cycle arrest in human SW480 cells assessed as 4n cells at 30 uM after 48 hrs by flow cytometry; format: functional; outline: as §1
SW480 [6] = assay: Cell cycle arrest in human SW480 cells assessed as disturbance of diploid cells at 30 uM after 48 hrs by flow cytometry; format: functional, cell-based; outline: as §1
SW480 [7] = assay: Cell cycle arrest in human SW480 cells assessed as tetraploid cells generation at 30 uM after 48 hrs by flow cytometry; format: functional, cell-based; outline: as §1
SW480 [8] = assay: Cell cycle arrest in human SW480 cells assessed as polyploid cells generation at 30 uM after 48 hrs by flow cytometry; format: functional, cell-based; outline: as §1
SW480 [9] = assay: Cell cycle arrest in human SW480 cells assessed as accumulation of polyploid cells at 0.5 uM after 48 hrs by microscopic analysis; format: functional, cell-based
Outline: (§2)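 SW480 cells left untreated or exposed to 0.5 µM for 48 h. Actin was immunostained (Alexa 488) to show cell shape and nuclei were stained with Hoechst 33342. Fluorescence microscopy at 100x with identical settings; example of three independent experiments.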

SW480 [10] = assay: Antiproliferative activity against human SW480 cells assessed as cell viability using propidium iodide staining at 0.2 uM after 72 hrs; format: functional, cell-based
Outline: (§3)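 SW480 cells (RPMI, 10% FBS, 1% antibiotics) seeded at 30,000/well and treated 24 h later in 0.1% DMSO medium; 0.1% DMSO alone as control. After 24, 48 and 72 h, trypsinized adherent plus detached cells were labelled with 1 µg/mL propidium iodide and viable (PI-excluding) cells counted by flow cytometry. Triplicate wells; representative of three experiments, means ± SD.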

SW480 [11] = assay: Cell cycle arrest in human SW480 cells assessed as mitotic disturbances using Hoechst staining at 0.5 uM after 48 hrs by microscopic analysis; format: functional, cell-based; outline: as §2
SW480 [12] = assay: Antiproliferative activity against human SW480 cells assessed as cell viability using propidium iodide staining; format: functional, cell-based; details: TDE = time-dependent effect
Outline: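 SW480 colon carcinoma cells grown in RPMI with 10% FBS and 1% antibiotics. 30,000 cells/well were seeded, then treated after 24 h in medium with 0.1% DMSO (vehicle control 0.1% DMSO) at 1 nM to 100 µM for 48 h. Adherent plus detached cells were stained with 1 µg/mL propidium iodide and counted by flow cytometry. IC50 came from parametric regression of % viable cells vs control. Triplicate wells, three experiments.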

SW480 [13] = assay: Antiproliferative activity against human SW480 cells assessed as cell viability using propidium iodide staining after 48 hrs; details: SW480, 48 h
SW480 [14] = assay: Cell cycle arrest in human SW480 cells assessed as cytokinesis cells at 0.5 uM after 48 hrs by microscopic analysis; format: functional, cell-based; outline: as §2
SW480 [15] = assay: Cell cycle arrest in human SW480 cells assessed as increase of 4n and >4n cells at 0.5 uM after 48 hrs by flow cytometry; format: functional, cell-based
Outline: (§4)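 SW480 cells treated for 48 h at 0.2, 0.5 or 1.0 µM. DNA content was read by propidium iodide staining and flow cytometry. Populations were gated as 2n G0/G1, S (2<n<4), 4n G2/M and >4n. Means ± SD of a representative experiment out of three.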

SW480 [16] = assay: Antiproliferative activity against human SW480 cells assessed as cell viability using propidium iodide staining at 0.5 uM after 72 hrs; format: functional, cell-based; outline: as §3
SW480 [17] = assay: Cell cycle arrest in human SW480 cells assessed as increase of 4n and >4n cells at 0.2 uM after 48 hrs by flow cytometry; format: functional, cell-based; outline: as §4
SW480 [18] = assay: Cell cycle arrest in human SW480 cells assessed as increase of 4n and >4n cells at 1 uM after 48 hrs by flow cytometry; format: functional, cell-based; outline: as §4

Structure (SMILES)	IC50 (SW480 [1])	Activity (SW480 [6])	Activity (SW480 [7])	Activity (SW480 [8])	further results
COc1cc(/C=C/c2cc(OC)cc(OC)c2O)cc(OC)c1	17 µM				Activity (SW480 [2]): 10%; Activity (SW480 [3]): 15%; Activity (SW480 [4]): 50%; Activity (SW480 [5]): 25%
COc1cc(/C=C/c2ccc(OC)c(OC)c2)c(O)c(OC)c1	42 µM				
COc1ccc(/C=C/c2cc(OC)cc(OC)c2O)cc1	43 µM	Active	Active	Active	
COc1ccc(/C=C\c2cc(OC)cc(OC)c2O)cc1	18 µM	Active	Active	Active	
COc1cc(/C=C\c2cc(OC)cc(OC)c2)cc(OC)c1	13 µM	Active	Active	Active	
COc1cc(/C=C\c2cc(OC)cc(OC)c2O)cc(OC)c1	7 µM	Active	Active	Active	
COc1cc(/C=C\c2ccc(OC)c(OC)c2)c(O)c(OC)c1	10 µM	Active	Active	Active	
COc1cc(/C=C/c2cc(OC)cc(OC)c2)cc(OC)c1	48 µM				Activity (SW480 [2]): 10%; Activity (SW480 [3]): 15%; Activity (SW480 [4]): 50%; Activity (SW480 [5]): 25%
COc1ccc(/C=C\c2cc(OC)cc(OC)c2)cc1 [8Z-3,4',5-TRIMETHOXYSTILBENE]	0.3 µM	Active	Active	Active	Activity (SW480 [9]): Active; Activity (SW480 [10]): inactive; Activity (SW480 [11]): Active; Activity (SW480 [12]): tde; IC50 (SW480 [13]): 0.3 µM; Activity (SW480 [1]): Dose-dependent effect; Activity (SW480 [14]): Active; Activity (SW480 [15]): Active; Activity (SW480 [16]): inactive; Activity (SW480 [17]): inactive; Activity (SW480 [18]): Active
COc1cc(/C=C/c2ccc(OC)c(OC)c2)cc(OC)c1 [(E)-3,4,3',5'-TETRAMETHOXYSTILBENE]	100 µM				Activity (SW480 [2]): 10%; Activity (SW480 [3]): 15%; Activity (SW480 [4]): 50%; Activity (SW480 [5]): 25%
COc1cc(/C=C\c2ccc(OC)c(OC)c2)cc(OC)c1 [(Z)-3,4,3',5'-TETRAMETHOXYSTILBENE]	9.5 µM	Active	Active	Active	
Oc1ccc(/C=C\c2cc(O)cc(O)c2)cc1 [CIS-RESVERATROL]	90 µM				Activity (SW480 [2]): 10%; Activity (SW480 [3]): 15%; Activity (SW480 [4]): 50%; Activity (SW480 [5]): 25%
Oc1ccc(/C=C/c2cc(O)cc(O)c2)cc1 [RESVERATROL]	20 µM				
COc1ccc(/C=C/c2cc(OC)cc(OC)c2)cc1 [TRISMETHOXYRESVERATROL]	54 µM	Active	Active	Active	
